In ChEMBL document CHEMBL3351343, “Synthesis and biological evaluation of novel sigma-1 receptor antagonists based on pyrimidine scaffold as agents for treating neuropathic pain” (J Med Chem, 2014):

Tests used:
[1] = Half life in Sprague-Dawley rat at 320 mg/kg, po by HPLC/MS/MS analysis; format: ADME, organism-based; design: dose 320 mg/kg, route oral; settings: in vivo
Method in brief: (§1)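 Sprague-Dawley rats (250 ± 5.0 g), n = 8/group, dosed iv via lateral tail vein at 16 mg/kg in 100% saline or by oral gavage at 320 mg/kg as suspension in 0.5% methylcellulose. Serial tail-vein blood into heparinized tubes at 30 min, 1, 2, 3, 4, 5, 6, 7 and 24 h. Plasma treated by acetonitrile protein precipitation, then HPLC/MS on C18 column, 40 °C.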

Rattus norvegicus [2] = experiment: Cmax in Sprague-Dawley rat at 16 mg/kg, iv by HPLC/MS/MS analysis; format: ADME, organism-based; design: dose 16 mg/kg, route intravenous; settings: in vivo; method in brief: as §1
Mus musculus [3] = experiment: Antinociceptive activity in Kun Ming mouse pain model assessed as reduction in licking and biting time during phase-1 at 80 mg/kg, ip administered 15 mins prior to formalin challenge relative to vehicle-treated control; format: functional; settings: route intraperitoneal
Method in brief: (§2)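 Kun Ming mice (20 ± 2.0 g), 10–12 per group, given vehicle (30% PEG 400) or drug ip at 10 mL/kg 15 min before intraplantar formalin. Time spent licking or biting the injected paw scored at 0–5 min (phase I) and 15–45 min (phase II). Effect (%) = (LTV − LTD)/LTV × 100.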

[4] = target: Sodium-dependent serotonin transporter (Rattus norvegicus) (UniProt P31652); experiment: Displacement of [3H]-paroxetine from rat cerebral cortex serotonin HT transporter at 1 uM after 10 mins by liquid scintillation counting analysis; format: tissue-based
[5] = target: Mu-type opioid receptor (Homo sapiens) (UniProt P35372); experiment: Displacement of [3H]-diprenorphine from human mu-opioid receptor at 1 uM after 150 mins by liquid scintillation counting analysis
[6] = target: Sigma non-opioid intracellular receptor 1 (Cavia porcellus, UniProt Q60492); experiment: Displacement of [3H]-(+)-pentazocine from sigma-1 receptor in Dunkin Hartley guinea pig brain membranes after 180 mins by liquid scintillation counting analysis; design: species or system Membrane
Mus musculus [7] = experiment: Antinociceptive activity in ip dosed Kun Ming mouse pain model assessed as reduction in licking and biting time during phase-1 administered 15 mins prior to formalin challenge relative to vehicle-treated control; format: functional; method in brief: as §2
[8] = target: Cannabinoid receptor 2 (Homo sapiens) (UniProt P34972); experiment: Displacement of [3H]-CP-55940 from human CB2 receptor expressed in HEK cells at 1 uM after 90 mins by liquid scintillation counting analysis; format: cell-based; settings: HEK293
[9] = target: Cannabinoid receptor 1 (Homo sapiens) (UniProt P21554); experiment: Displacement of [3H]-CP-55940 from human CB1 receptor expressed in CHO cells at 1 uM after 90 mins by liquid scintillation counting analysis; format: cell-based
Rattus norvegicus [10] = experiment: Antineuropathic pain activity in po dosed Sprague-Dawley rat chronic constriction injury model assessed as inhibition of mechanical allodynia measured on day 18 by repeated dose treatment assay relative to sham-treated control; format: functional
Method in brief: (§3)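 Sprague-Dawley rats, sciatic nerve chronic constriction injury (four loose 4-0 silk ligatures, chloral hydrate anaesthesia); sham has nerve exposed without ligation. Model confirmed on day 14. Oral dosing in 0.5% methylcellulose, 10 mL/kg, twice daily on days 15–18. Read after first dose (day 15) and last dose (day 18). Von Frey withdrawal threshold and radiant-heat plantar withdrawal latency (30 s cutoff), each paw sampled four times and averaged; 10 rats/group.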

[11] = AUC (0 to infinity) in Sprague-Dawley rat at 320 mg/kg, po by HPLC/MS/MS analysis; format: ADME, organism-based; design: dose 320 mg/kg, route oral, time infinity; settings: plasma; method in brief: as §1
[12] = target: Histamine H1 receptor (Cavia porcellus) (UniProt P31389); experiment: Displacement of [3H]-mepyramine from guinea pig cerebellum histamine H1 receptor at 1 uM after 60 mins by liquid scintillation counting analysis
[13] = target: Norepinephrine transporter (Rattus norvegicus) (UniProt Q9WTR4); experiment: Displacement of [N-methyl-3H]-nisoxetine from rat hippocampal membrane Noradrenaline transporter at 1 uM after 8 hrs by liquid scintillation counting analysis; format: tissue-based; settings: Hippocampus
Rattus norvegicus [14] = experiment: Cmax in Sprague-Dawley rat at 320 mg/kg, po by HPLC/MS/MS analysis; format: ADME, organism-based; design: dose 320 mg/kg, route oral; settings: in vivo; method in brief: as §1
[15] = target: 5-hydroxytryptamine receptor 2A (Rattus norvegicus) (UniProt P14842); experiment: Displacement of [3H]-ketanserin from rat cerebral cortex 5-HT2A receptor at 1 uM after 15 mins by liquid scintillation counting analysis; format: tissue-based
Rattus norvegicus [16] = experiment: Antineuropathic pain activity in po dosed Sprague-Dawley rat chronic constriction injury model assessed as inhibition of thermal hypersensitivity measured on day 15 relative to sham-treated control; format: functional; method in brief: as §3
Rattus norvegicus [17] = experiment: Antineuropathic pain activity in po dosed Sprague-Dawley rat chronic constriction injury model assessed as inhibition of thermal hypersensitivity measured on day 18 by repeated dose treatment assay relative to sham-treated control; format: functional; method in brief: as §3
[18] = Displacement of [3H]-DTG from sigma-2 receptor in Dunkin Hartley guinea pig brain membrane after 120 mins by liquid scintillation counting analysis in presence of (+)-SKF10047; design: species or system Cavia porcellus
[19] = target: Histamine H3 receptor (Rattus norvegicus) (UniProt Q9QYN8); experiment: Displacement of [3H]-N-alpha-methylhistamine from rat cerebral cortex histamine H3 receptor at 1 uM after 30 mins by liquid scintillation counting analysis; format: tissue-based
Mus musculus [20] = experiment: Antinociceptive activity in ip dosed Kun Ming mouse pain model assessed as reduction in licking and biting time during phase-2 administered 15 mins prior to formalin challenge relative to vehicle-treated control; format: functional; method in brief: as §2
[21] = Tmax in Sprague-Dawley rat at 320 mg/kg, po by HPLC/MS/MS analysis; format: ADME, organism-based; design: dose 320 mg/kg, route oral; settings: in vivo; method in brief: as §1
[22] = Half life in Sprague-Dawley rat at 16 mg/kg, iv by HPLC/MS/MS analysis; settings: in vivo
[23] = AUC (0 to infinity) in Sprague-Dawley rat at 16 mg/kg, iv by HPLC/MS/MS analysis; settings: plasma
[24] = target: Adrenergic receptor alpha-2 (Rattus norvegicus) (UniProt P22086+P19328+P22909); experiment: Displacement of [3H]-rauwolscine from rat cerebral cortex adrenergic alpha-2 receptor at 1 uM after 60 mins by liquid scintillation counting analysis; format: tissue-based
[25] = Acute toxicity in po dosed Kun Ming mouse after 24 hrs; format: organism-based; settings: in vivo
[26] = Oral bioavailability in Sprague-Dawley rat at 320 mg/kg; format: ADME, organism-based; settings: in vivo
[27] = AUC (0 to 24 hrs) in Sprague-Dawley rat at 320 mg/kg, po by HPLC/MS/MS analysis; format: ADME, organism-based; design: time < 24 hr, dose 320 mg/kg, route oral; settings: plasma; method in brief: as §1

Sequence of 5-hydroxytryptamine receptor 2A (Rattus norvegicus) (P14842 whole entry): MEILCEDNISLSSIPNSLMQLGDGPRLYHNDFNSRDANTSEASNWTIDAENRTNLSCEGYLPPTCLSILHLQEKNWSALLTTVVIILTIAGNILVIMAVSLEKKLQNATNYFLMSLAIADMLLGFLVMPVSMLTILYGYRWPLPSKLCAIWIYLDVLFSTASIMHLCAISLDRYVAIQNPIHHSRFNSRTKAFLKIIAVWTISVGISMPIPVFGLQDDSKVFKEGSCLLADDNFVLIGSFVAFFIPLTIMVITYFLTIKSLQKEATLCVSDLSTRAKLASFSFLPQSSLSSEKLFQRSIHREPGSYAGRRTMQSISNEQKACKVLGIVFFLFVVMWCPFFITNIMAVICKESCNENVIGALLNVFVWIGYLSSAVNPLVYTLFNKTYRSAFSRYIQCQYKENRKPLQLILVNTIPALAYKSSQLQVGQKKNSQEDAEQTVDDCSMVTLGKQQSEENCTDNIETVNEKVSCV
Sequence of Histamine H1 receptor (Cavia porcellus) (P31389 whole entry): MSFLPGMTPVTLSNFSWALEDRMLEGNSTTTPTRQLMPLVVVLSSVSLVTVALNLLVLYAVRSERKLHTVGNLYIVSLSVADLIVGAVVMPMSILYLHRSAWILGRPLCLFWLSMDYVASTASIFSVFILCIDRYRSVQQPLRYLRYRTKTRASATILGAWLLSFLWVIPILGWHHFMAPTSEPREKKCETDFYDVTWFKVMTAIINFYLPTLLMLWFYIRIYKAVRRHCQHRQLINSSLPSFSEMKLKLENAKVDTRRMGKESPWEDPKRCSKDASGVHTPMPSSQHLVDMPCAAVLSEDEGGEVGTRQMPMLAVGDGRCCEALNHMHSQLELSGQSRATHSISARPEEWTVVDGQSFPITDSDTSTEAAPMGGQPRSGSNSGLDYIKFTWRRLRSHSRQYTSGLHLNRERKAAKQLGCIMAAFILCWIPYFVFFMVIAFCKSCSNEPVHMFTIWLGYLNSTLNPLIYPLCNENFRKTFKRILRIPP
Sequence of Cannabinoid receptor 2 (Homo sapiens) (P34972 whole entry): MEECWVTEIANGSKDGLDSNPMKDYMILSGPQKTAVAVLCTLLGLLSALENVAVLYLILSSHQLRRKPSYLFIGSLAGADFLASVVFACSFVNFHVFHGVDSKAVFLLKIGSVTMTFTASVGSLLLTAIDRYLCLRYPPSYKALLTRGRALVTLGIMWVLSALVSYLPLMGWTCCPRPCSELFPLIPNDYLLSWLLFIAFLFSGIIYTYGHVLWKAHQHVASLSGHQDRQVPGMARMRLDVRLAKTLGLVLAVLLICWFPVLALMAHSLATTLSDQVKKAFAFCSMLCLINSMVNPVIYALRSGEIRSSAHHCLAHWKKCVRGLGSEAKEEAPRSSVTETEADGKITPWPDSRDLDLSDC
Sequence of Sodium-dependent serotonin transporter (Rattus norvegicus) (P31652 whole entry): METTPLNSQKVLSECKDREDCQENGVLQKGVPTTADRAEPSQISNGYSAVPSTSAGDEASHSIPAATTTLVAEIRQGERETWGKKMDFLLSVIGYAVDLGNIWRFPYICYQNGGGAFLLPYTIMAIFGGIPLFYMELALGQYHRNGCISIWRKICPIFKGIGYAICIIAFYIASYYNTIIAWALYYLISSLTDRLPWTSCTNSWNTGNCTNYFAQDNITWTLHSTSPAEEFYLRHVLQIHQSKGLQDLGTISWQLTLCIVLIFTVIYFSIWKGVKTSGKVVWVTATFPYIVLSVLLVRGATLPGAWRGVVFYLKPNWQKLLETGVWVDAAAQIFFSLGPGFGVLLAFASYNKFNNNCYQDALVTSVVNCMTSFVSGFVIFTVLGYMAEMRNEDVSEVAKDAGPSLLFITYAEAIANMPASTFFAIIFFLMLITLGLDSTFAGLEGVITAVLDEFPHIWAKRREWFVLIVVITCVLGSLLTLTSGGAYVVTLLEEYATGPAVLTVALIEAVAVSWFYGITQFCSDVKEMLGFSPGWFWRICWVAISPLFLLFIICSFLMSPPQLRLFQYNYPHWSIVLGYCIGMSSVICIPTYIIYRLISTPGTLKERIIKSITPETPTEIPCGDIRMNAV
Sequence of Mu-type opioid receptor (Homo sapiens) (P35372 whole entry): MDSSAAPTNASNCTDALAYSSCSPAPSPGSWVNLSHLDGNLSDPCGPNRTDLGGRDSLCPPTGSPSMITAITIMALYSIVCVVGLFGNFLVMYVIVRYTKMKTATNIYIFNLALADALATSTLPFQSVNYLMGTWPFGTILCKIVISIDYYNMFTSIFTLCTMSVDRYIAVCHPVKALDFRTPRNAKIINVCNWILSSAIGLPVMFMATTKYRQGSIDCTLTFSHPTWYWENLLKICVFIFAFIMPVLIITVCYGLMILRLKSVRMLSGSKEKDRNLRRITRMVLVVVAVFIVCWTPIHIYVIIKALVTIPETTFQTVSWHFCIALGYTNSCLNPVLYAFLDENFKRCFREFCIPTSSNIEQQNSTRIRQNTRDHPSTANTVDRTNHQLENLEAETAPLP
Sequence of Norepinephrine transporter (Rattus norvegicus) (Q9WTR4 as listed by the source): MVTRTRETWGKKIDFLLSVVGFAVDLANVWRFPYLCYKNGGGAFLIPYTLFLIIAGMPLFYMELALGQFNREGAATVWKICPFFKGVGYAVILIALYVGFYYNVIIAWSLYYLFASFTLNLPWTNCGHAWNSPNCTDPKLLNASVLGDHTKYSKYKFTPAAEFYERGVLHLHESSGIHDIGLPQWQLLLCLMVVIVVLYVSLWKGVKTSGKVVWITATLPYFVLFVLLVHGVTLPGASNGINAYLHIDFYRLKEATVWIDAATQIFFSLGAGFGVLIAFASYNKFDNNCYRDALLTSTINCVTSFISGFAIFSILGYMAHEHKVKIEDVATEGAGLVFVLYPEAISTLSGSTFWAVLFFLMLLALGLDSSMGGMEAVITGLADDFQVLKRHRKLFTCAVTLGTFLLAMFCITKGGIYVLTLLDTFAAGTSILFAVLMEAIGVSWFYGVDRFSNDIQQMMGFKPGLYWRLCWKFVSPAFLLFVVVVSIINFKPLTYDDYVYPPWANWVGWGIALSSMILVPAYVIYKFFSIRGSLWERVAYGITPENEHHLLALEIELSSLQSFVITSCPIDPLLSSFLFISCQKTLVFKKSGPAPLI
Sequence of Histamine H3 receptor (Rattus norvegicus) (Q9QYN8 whole entry): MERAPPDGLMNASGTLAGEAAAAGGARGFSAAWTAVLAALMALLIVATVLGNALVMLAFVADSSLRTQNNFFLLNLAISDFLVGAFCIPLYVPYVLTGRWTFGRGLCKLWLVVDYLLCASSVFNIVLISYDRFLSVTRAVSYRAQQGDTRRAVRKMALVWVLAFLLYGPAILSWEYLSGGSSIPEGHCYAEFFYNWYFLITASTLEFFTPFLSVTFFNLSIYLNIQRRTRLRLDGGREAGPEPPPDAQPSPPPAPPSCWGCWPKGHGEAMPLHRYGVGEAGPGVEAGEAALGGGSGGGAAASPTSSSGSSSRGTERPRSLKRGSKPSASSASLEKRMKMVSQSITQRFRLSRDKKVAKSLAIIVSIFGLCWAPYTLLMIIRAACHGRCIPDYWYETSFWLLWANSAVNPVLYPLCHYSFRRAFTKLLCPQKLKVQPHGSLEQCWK
Sequence of Sigma non-opioid intracellular receptor 1 (Q60492 whole entry): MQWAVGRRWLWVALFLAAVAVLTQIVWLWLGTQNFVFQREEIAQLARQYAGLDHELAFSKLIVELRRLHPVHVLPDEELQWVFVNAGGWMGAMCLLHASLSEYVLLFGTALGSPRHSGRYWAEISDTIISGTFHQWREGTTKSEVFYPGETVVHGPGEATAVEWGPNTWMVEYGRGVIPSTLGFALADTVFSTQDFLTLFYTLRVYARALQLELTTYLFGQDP
Sequence of Cannabinoid receptor 1 (Homo sapiens) (P21554 whole entry): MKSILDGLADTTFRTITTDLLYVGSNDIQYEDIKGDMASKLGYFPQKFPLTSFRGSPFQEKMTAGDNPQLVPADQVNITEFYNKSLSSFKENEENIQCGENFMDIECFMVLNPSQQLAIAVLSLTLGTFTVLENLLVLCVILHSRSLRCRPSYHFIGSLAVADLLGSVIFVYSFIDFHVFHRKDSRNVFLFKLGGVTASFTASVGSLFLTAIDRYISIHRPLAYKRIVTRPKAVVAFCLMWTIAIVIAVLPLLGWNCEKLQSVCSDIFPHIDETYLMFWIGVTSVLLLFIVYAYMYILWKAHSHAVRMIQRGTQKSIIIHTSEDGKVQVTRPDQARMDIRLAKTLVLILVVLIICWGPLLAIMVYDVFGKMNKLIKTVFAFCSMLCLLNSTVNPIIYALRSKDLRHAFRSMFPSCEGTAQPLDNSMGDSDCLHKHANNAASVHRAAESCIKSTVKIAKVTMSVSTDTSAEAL

## Cc1nc(-c2ccc(Cl)cc2)nc(OCCCN2CCCCC2)c1Cl
[1]
  half-life: 3.81 h
Rattus norvegicus [2]
  Cmax: 7260 ng/mL
Mus musculus [3]
  Time: 12.65 s
[4]
  inhibition: < 50%
[5]
  inhibition: < 50%
[6]
  Ki: 1.06 nM
Mus musculus [7]
  Activity: Dose-dependent effect
  ED50: 48.4 mg/kg
[8]
  inhibition: < 50%
[9]
  inhibition: < 50%
Rattus norvegicus [10]
  inhibition: Dose-dependent effect
Rattus norvegicus [10]; 432 h
  ED50: 61.8 mg/kg
[11]
  AUC(0-inf): 55400 ng·h/mL
[12]
  inhibition: < 50%
[13]
  inhibition: < 50%
Rattus norvegicus [14]
  Cmax: 17400 ng/mL
[15]
  inhibition: < 50%
Rattus norvegicus [16]
  inhibition: Dose-dependent effect
Rattus norvegicus [16]; 360 h
  ED50: 47.2 mg/kg
Rattus norvegicus [17]
  inhibition: Dose-dependent effect
Rattus norvegicus [17]; 432 h
  ED50: 50.2 mg/kg
[18]
  Ki: 1420 nM
[19]
  inhibition: < 50%
Mus musculus [20]
  Activity: Dose-dependent effect
  ED50: 42.1 mg/kg
[21]
  Tmax: 0.5 h
[22]
  half-life: 10.6 h
[23]
  AUC(0-inf): 3690 ng·h/mL
[24]
  inhibition: < 50%
[25]
  LD50 at 24 h: > 2000 mg/kg
[26]
  bioavailability: 75.1%
[27]
  AUC(0-t) at 24 h: 54700 ng·h/mL
